Measurements: ChEMBL document CHEMBL3259712, “New 5-unsubstituted dihydropyridines with improved CaV1.3 selectivity as potential neuroprotective agents against ischemic injury” (J Med Chem, 2014)

Key:
Format in all cases: functional
SH-SY5Y [1] = assay: Neuroprotective activity against rotenone-oligomycin A-induced oxidative stress in human SH-SY5Y cells assessed as survival at 0.3 uM co-incubated rot/oligo for 24 hrs by MTT assay (Rvb =65.6 +/- 1.3%); conditions: read-out: Survival
SH-SY5Y [2] = assay: Neuroprotective activity against rotenone-oligomycin A-induced oxidative stress in human SH-SY5Y cells assessed as protection at 0.3 uM co-incubated rot/oligo for 24 hrs by MTT assay relative to control
SH-SY5Y [3] = assay: Neuroprotective activity against rotenone-oligomycin A-induced oxidative stress in human SH-SY5Y cells assessed as survival incubated with rot/oligo for 8 hrs followed by treated with compound at 0.3 uM for 16 hrs by MTT assay (Rvb =70.6 +/- 1.8%); conditions: read-out: Survival
How it was run: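 SH-SY5Y cells cultured 24 h, then exposed to rotenone/oligomycin A (30/10 μM) for 8 h at 37 °C. Stressor removed; compound in 1% FBS medium added for 16 h. DMSO-only control. MTT reduction (5 mg/mL, 2 h, 37 °C; OD 540 nm). Survival relative to untreated basal; mean ± SEM of five to seven cultures in triplicate.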

SH-SY5Y [4] = assay: Neuroprotective activity against rotenone-oligomycin A-induced oxidative stress in human SH-SY5Y cells assessed as protection incubated with rot/oligo for 8 hrs followed by treated with compound at 0.3 uM for 16 hrs by MTT assay relative to control

Molecule `COc1ccc2[nH]cc(CCNC(C)=O)c2c1` [MELATONIN] has a viability at 0.3 µM (SH-SY5Y [1]) of 82.5%, an Activity (SH-SY5Y [2]) of 44.7% and a viability at 0.3 µM (SH-SY5Y [3]) of 87.8%. For the same molecule, the Activity (SH-SY5Y [4]) was 58.3%.
